According to ChEMBL document CHEMBL3868601, “Functional 1,3a,6a-triazapentalene scaffold: Design of fluorescent probes for kinesin spindle protein (KSP)” (Bioorg Med Chem Lett, 2016):
Calls of active or inactive are those of the source. The rule behind the calls is not given here.

Key:
[1] = target: T1, Kinesin-like protein KIF11 (Homo sapiens, UniProt P52732); test: Inhibition of microtubule-stimulated kinesin spindle protein motor domain (unknown origin) ATPase activity preincubated for 20 mins followed by ATP addition measured after 15 mins by kinase-glo based luciferase reporter gene assay
T1 sequence (P52732 whole entry): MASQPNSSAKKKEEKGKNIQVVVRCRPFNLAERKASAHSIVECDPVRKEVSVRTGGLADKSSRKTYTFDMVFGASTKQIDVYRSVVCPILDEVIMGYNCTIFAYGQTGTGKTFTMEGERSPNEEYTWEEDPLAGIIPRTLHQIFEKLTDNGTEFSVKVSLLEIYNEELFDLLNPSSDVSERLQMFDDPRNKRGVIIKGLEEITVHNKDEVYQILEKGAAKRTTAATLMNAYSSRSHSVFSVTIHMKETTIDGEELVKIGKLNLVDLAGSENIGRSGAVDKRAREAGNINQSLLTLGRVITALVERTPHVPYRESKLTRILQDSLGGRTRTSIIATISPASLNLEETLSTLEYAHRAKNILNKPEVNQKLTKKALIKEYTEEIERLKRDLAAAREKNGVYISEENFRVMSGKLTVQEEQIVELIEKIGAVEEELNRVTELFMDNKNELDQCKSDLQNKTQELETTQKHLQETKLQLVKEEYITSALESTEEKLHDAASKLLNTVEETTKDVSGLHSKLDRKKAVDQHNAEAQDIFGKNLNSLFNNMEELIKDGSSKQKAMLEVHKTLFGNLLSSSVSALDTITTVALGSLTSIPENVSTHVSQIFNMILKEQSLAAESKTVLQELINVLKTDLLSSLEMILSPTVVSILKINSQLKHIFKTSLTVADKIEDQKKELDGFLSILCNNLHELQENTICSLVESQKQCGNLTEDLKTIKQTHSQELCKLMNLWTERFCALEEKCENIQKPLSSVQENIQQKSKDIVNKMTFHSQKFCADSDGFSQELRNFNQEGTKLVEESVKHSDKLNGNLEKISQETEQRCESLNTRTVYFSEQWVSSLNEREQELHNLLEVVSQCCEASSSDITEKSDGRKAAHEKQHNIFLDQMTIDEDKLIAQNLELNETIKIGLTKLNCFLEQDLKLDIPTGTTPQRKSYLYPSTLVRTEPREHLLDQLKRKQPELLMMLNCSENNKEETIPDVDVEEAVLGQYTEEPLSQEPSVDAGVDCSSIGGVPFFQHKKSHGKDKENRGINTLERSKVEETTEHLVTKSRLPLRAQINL
Summary of the method: (§1)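 Inhibition of microtubule-activated KSP ATPase activity was measured in vitro. IC50 values come from three independent experiments. Percent inhibition was also measured at 20 µM.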

[2] = Growth inhibition of human HeLa cells after 72 hrs by MTS assay; type: functional
Summary of the method: (§2)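 Proliferation of HeLa and A549 cells was measured by MTS assay. GI50 values, or percent growth inhibition at a single concentration (30 µM), come from at least three independent experiments.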

[3] = Solubility of the compound in DMEM medium at >50 uM by microscopic analysis; type: physicochemical
Summary of the method: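 During the 4 h mitotic assay in synchronized HeLa cells, the culture medium was inspected by microscopy for deposits of insoluble compound across the tested concentrations.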

[4] = Drug uptake in human HeLa cells at G2 phase expressing N-terminal hmAG1-tagged recombinant fluorescent KSP at 20 uM after 20 mins by fluorescence microscopic analysis
[5] = Drug uptake in human HeLa cells at early mitotic phase expressing N-terminal hmAG1-tagged recombinant fluorescent KSP at 20 uM after 20 mins by fluorescence microscopic analysis
[6] = Drug uptake in monoastral mitotic human HeLa cells expressing N-terminal hmAG1-tagged recombinant fluorescent KSP at 40 uM after 20 mins by fluorescence microscopic analysis; type: ADME, cell-based
Summary of the method: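 HeLa cells stably expressing KSP fused at its N-terminus to hmAG1 were treated in mitosis with 40 µM probe for 20 min at 37 °C. Live-cell fluorescence microscopy compared probe signal with the fluorescent KSP signal in monoastral mitotic cells.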

[7] = Drug uptake in cytoplasm of human HeLa cells expressing hmAG1-conjugated alpha-tubulin at 20 uM after 20 mins by fluorescence microscopic analysis; type: ADME, cell-based
Summary of the method: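 Live HeLa cells expressing hmAG1-conjugated α-tubulin (cytoplasm marker) or histone H2B (nucleus marker) were incubated with 20 µM probe for 20 min at 37 °C. Probe localization was imaged by live-cell fluorescence microscopy.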

[8] = target: T2, Kinesin-like protein KIF11 (Homo sapiens) (UniProt P52732); test: Inhibition of hmAG1-fused kinesin spindle protein (unknown origin) ATPase activity expressed in human HeLa cells assessed as accumulation of mitotic cells after 4 hrs by DAPI staining based fluorescence microscopy; type: cell-based
T2 sequence (whole entry): T1 sequence (P52732 whole entry)
Summary of the method: (§3)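 Synchronized HeLa cells were given compound as they entered M phase and cultured 4 h at 37 °C. Cells were fixed and immunostained for α-tubulin and KSP, with DAPI for chromosomes. The relative mitotic index was averaged over two independent experiments. Mitotic phenotypes, such as prometaphase with monopolar spindles, were scored as a percentage of mitotic cells.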

[9] = target: T2, Kinesin-like protein KIF11 (Homo sapiens); test: Inhibition of hmAG1-fused kinesin spindle protein (unknown origin) ATPase activity expressed in human HeLa cells assessed as irregular accumulation of KSP in central region of mitotic cells at 40 uM after 4 hrs by DAPI staining based fluorescence microscopy; type: cell-based
[10] = Growth inhibition of human A549 cells after 72 hrs by MTS assay; type: functional; conditions: A549, 72 h; summary of the method: as §2
[11] = target: T2, Kinesin-like protein KIF11 (Homo sapiens); test: Inhibition of hmAG1-fused kinesin spindle protein (unknown origin) ATPase activity expressed in human HeLa cells assessed as prometaphase with monopolar spindles at 40 uM after 4 hrs by DAPI staining based fluorescence microscopy relative to control; type: cell-based; summary of the method: as §3
[12] = target: T2, Kinesin-like protein KIF11 (Homo sapiens); test: Inhibition of microtubule-stimulated kinesin spindle protein motor domain (unknown origin) ATPase activity at 20 uM preincubated for 20 mins followed by ATP addition measured after 15 mins by kinase-glo based luciferase reporter gene assay; summary of the method: as §1
[13] = Growth inhibition of human A549 cells at 30 uM after 72 hrs by MTS assay; type: functional; conditions: A549, 72 h, read-out: GI; summary of the method: as §2

IC50 [1] [µM] | solubility [3] | Drug uptake [4] | Drug uptake [5] | Drug uptake [6] | Drug uptake [7] | inhibition [8] | inhibition [9] | inhibition [11] [%] | inhibition [12] [%] | SMILES | GI50 [2] [µM] | GI50 [10] [µM] | inhibition of growth at 30 µM [13] [%]
6.8 | Insoluble | Active | Active | Active | Active | Dose-dependent effect | Active | 63 | – | FC(F)(F)c1ccc(-c2ccc(-c3cn4ccc[n+]4[n-]3)cc2)cc1 | 19 | 22 | –
> 20 | – | – | – | – | – | – | – | – | 34 | FC(F)(F)c1ccc(-c2cn3ccc[n+]3[n-]2)cc1 | 25 | > 30 | 6
